esBAF inh = Bmi1 luciferase reporter increase in mESCs, primary screen, esBAF inhibitor project, mouse ES cells, Bmi1 luciferase knock-in, single point | reporter increase, % at 12.5 µM | actives 2% (n = 350,000) | 24 h; 100% = twice the neutral-well signal | AID 602393, 2012; in the data active = activation above about 40%; inconclusive = no clear call, values can overlap the other calls;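 also: 0% = median of the plate's neutral control wells and 100% = double that signal; a rise in the Bmi1 reporter signal indicates esBAF inhibition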
Wnt act = Wnt/beta-catenin pathway activators, primary screen, cell-based, plate reader, single point; Wnt/beta-catenin reporter cell assay, activator; activation, % at 9.35 µM; actives 1.2% (n = 300,000); AID 743398, 2014; in the data active = activation above about 30%, passing the limit was not always enough; inconclusive = no clear call, values can overlap the other calls;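 also: 0% = neutral control wells and 100% = positive control wells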
NSD2 HMT inh = NSD2 histone methyltransferase inhibitors, primary screen, biochemical, AlphaScreen, single concentration, set 2; Histone-lysine N-methyltransferase NSD2 (Homo sapiens), O96028; NSD2 peptide methylation, 120 min; inhibition, % at 12.5 µM; actives 0.54% (n = 310,000); AID 743445, 2014; in the data active = inhibition above about 50%
MITF TRPM1 HTS = activators of MITF-driven TRPM1 promoter reporter, primary screen, cell-based, SK-MEL-5, luciferase, single point; activation, % at 12.5 µM; SK-MEL-5 TRPM1-promoter luciferase, 24 h; % of positive control, neutral wells = 0; AID 588334, 2011; actives 0.75% (n = 300,000);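 active = mean activation of at least 80% with every replicate also reaching 80%; inconclusive = mean reaches 80% but some replicate falls short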;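 also: 0% = neutral control wells and 100% = parthenolide positive control wells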
XiGFP reactiv = activators of inactive X chromosome reactivation, primary screen, imaging, XiGFP fibroblasts, GFP high-content imaging, set 2 | actives 0.055% (n = 360,000) | activation, % at 7.58 µM | XiGFP mouse fibroblasts, % GFP-positive cells imaging, 3 d; cells co-treated with 5-aza-dC sensitizer; scaled so ellipticine positive control = 100% | AID 743238, 2013;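 active = mean normalized replicate activation at least 10% and every replicate at or above 10%; inconclusive = only one of the two criteria met; inactive = mean below 10% and not all replicates reach 10%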;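 also: 0% = median of on-plate neutral control wells and 100% = ellipticine 6 µM median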
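Material: XiGFP fibroblasts, SV40-immortalized; Buffer or medium: DMEM containing 5-aza-dC; Compound dosing: single point; Times: 3 days compound exposure.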
CASP6 VEID inh = human caspase-6 inhibitors, primary screen, biochemical, VEID-R110 fluorescence, single point, set 2 | purified caspase-6, Z-VEID-R110 cleavage fluorescence | inhibition, % at 12.5 µM | actives 0.53% (n = 350,000) | AID 686996, 2013;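 active = mean inhibition across replicates at least about 35%, with every replicate also reaching that limit, limit read from the data; inconclusive = only one of the two criteria met; inactive = neither criterion met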;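 also: 0% = median of neutral control wells and 100% = no fluorescence left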
Target sequence (P55212 24-179 limits assumed): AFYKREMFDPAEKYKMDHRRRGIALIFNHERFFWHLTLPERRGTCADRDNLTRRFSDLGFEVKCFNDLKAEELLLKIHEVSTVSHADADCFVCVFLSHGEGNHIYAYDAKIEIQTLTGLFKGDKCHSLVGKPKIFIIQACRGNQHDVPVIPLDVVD
Target sequence (P55212 194-293 limits assumed): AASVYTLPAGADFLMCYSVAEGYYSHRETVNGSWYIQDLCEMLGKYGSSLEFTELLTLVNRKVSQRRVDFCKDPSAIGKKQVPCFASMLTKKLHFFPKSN
Ring1 derepress = Ring1 mRNA increase in mouse ESCs, confirmation, esBAF inhibitor project, cell-based, mouse ESC, RT-qPCR, cherry-pick | shares compounds with esBAF inh | fold change at 33 µM | AID 743176, 2013 | 550 tested, under 10 active | mouse ESC E14, Ring1 mRNA RT-qPCR fold change;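 active = Ring1 gene expression raised more than 2-fold over untreated cells in both replicates at either tested dose; inconclusive = only one replicate above 2-fold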;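 also: Ring1 transcript normalised to actin housekeeping signal by TaqMan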
Fgf4 repress = Fgf4 mRNA decrease in mouse ESCs, confirmation, esBAF inhibitor project, cell-based, mouse ESC, RT-qPCR, cherry-pick | shares compounds with esBAF inh | mouse ESC E14, Fgf4 mRNA qPCR fold change; active compounds read low | Fgf4 expression fold change at 33 µM | actives 4% (n = 550);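 active = Fgf4 expression under 0.8 fold of control in both repeat measurements at one or both tested doses; inconclusive = under 0.8 fold in just a single repeat measurement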;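 also: Fgf4 transcript normalised to actin in duplex TaqMan qPCR; cells exposed to compound for 24 h before lysis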
Bmi1 derepress = esBAF inhibition via Bmi1 de-repression, confirmation, cell-based, RT-qPCR, mouse ESC, single point, cherry-pick | mouse ESE14 ES cells, Bmi1 mRNA qPCR fold; active compounds read high | 550 tested, under 10 active | shares compounds with esBAF inh | fold change at 33 µM;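 active = Bmi1 expression fold change above 6 at either tested concentration, seen in replicate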;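 also: higher fold means more Bmi1 de-repression and stronger esBAF inhibition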
A549 cytotox = A549 cell cytotoxicity, cytotoxicity control, plate reader, single point, cherry-pick; shares compounds with esBAF inh; cell viability change % (negative = cytotoxic), % at 25 µM, hits read low; 550 tested, under 10 active; AID 743188, 2013; call rule not given here
HepG2 cytotox SP = HepG2 cell cytotoxicity, cytotoxicity control, plate reader, single point, cherry-pick; shares compounds with esBAF inh; active compounds read low; activity change, negative = inhibition, % at 25 µM; actives 4% (n = 550); in the data active = activity change below about -50%
HEK293 tox SP = HEK293 cell cytotoxicity, cytotoxicity control, plate reader, single point, cherry-pick; actives 3% (n = 550); shares compounds with esBAF inh; activity change, negative = inhibition, % at 25 µM, hits read low; in the data active = activity change below about -38%, passing the limit was not always enough
* marks the source's active call; other numbers are inactive results; ? = inconclusive; · = not tested or not shown. A selection: hits, their analogues and other compounds. The true share with any hit is near 3%.

SMILES	esBAF inh	Wnt act	NSD2 HMT inh	MITF TRPM1 HTS	XiGFP reactiv	CASP6 VEID inh	Ring1 derepress	Fgf4 repress	Bmi1 derepress	A549 cytotox	HepG2 cytotox SP	HEK293 tox SP
CCOc1ccc(C(=O)Nc2cccc(C)n2)cc1	-32.0	-3.1	-3.1	·	·	·	·	·	·	·	·	·
COC(=O)Cc1ccc(OCc2ccc(Cl)nc2)cc1	59.4*	-1.6	·	94.9*	0.0	2.1	1.22	0.915	1.84	0.2	-29.9	-4.1
COc1ccc(-c2csc(Nc3ccc(C)cn3)n2)cc1	·	12.9	0.9	53.0	0.0	-1.9	·	·	·	·	·	·
Cc1ccc(/C=C/C(=O)NCc2cccs2)c(C)c1	·	29.3	-0.4	41.4	-0.1	-0.8	·	·	·	·	·	·
CC(=O)Nc1cc2c3c(cccc3c1)-c1ccccc1-2	70.1*	6.3	-5.3	33.6	99.5*	-3.9	1.27	?	1.49	-5.3	27.3	-7.2
Nc1cc2c(cc1Cl)-c1ccccc1C2	108.3*	-0.1	·	67.1	0.3	-0.3	0.865	0.825	1.62	-3.2	15.4	-3.8
COc1cccc(CN(C)C(=O)c2ccc(COc3ccc(Cl)cc3)cc2)c1OC	59.3*	11.0	-3.8	?	0.3	-1.5	1.19	0.855	1.78	-7.1	-32.0	-0.7
Cc1ccc(Oc2nnc(-c3ccccc3)c3ccccc23)cc1	8.3	-0.1	0.2	22.2	·	0.4	·	·	·	·	·	·
COCC(=O)Nc1ccc2c(c1)C(=O)N(C)C[C@@H](OC)[C@H](C)CN(Cc1ccccn1)[C@H](C)CO2	0.5	·	·	·	-0.3	·	·	·	·	·	·	·
CC(C)(C)C(=O)N1CCN(c2nc3ccccc3s2)CC1	63.9*	20.2	-2.2	122.4*	0.2	-10.4	1.16	0.868	1.08	2.9	10.8	-2.6
COc1ccc(Cl)c(-c2cc(C(=O)Nc3ccccc3)[nH]n2)c1	97.0*	-2.5	4.5	·	0.0	0.0	1.22	?	1.42	-2.8	-1.6	-19.8
O=C(/C=C/Nc1cccc([N+](=O)[O-])c1)c1ccco1	26.4	29.4	·	69.6	·	·	·	·	·	·	·	·
CCC(=O)N1CC2(C1)[C@H](c1ccccc1)[C@H](CO)N2CC1CCOCC1	·	·	·	·	0.1	-2.8	·	·	·	·	·	·
Cc1cccc(S(=O)(=O)N2C[C@@H]3N[C@H](C2)C3c2ccc(-c3cccc(C#N)c3)cc2)c1 (some centres not stated)	·	·	·	·	0.2	0.6	·	·	·	·	·	·
COc1cccc(NC(=O)N2C[C@@H](O)COC[C@H]3O[C@H](CC(=O)NCCCN4CCOCC4)CC[C@@H]32)c1	0.3	·	·	·	-0.2	·	·	·	·	·	·	·
COCC#Cc1ccc([C@H]2[C@@H](CO)N3C(=O)CN(C(=O)Nc4cc(F)ccc4F)C[C@H]23)cc1	·	·	·	·	0.3	·	·	·	·	·	·	·
COc1cc(/C(C)=N/Nc2ccc(C(=O)O)cc2)cc(OC)c1OC	·	·	-0.8	35.3	0.0	·	·	·	·	·	·	·
COc1cccc(/C=N/N2CCOCC2)c1O	·	20.3	1.7	46.6	0.5	2.4	·	·	·	·	·	·
Nc1ccc(C#Cc2ccc3c(=O)c4ccccc4oc3c2)cc1	79.3*	24.7	·	110.8*	0.0	-1.5	0.848	0.562*	3.49	-14.0	-1.4	-10.9
CO[C@H]1CN(C)C(=O)c2ccc(NC(=O)Nc3cccc(F)c3)cc2OC[C@H](C)N(C(=O)Nc2c(C)noc2C)C[C@@H]1C	1.9	·	·	·	-0.2	-0.7	·	·	·	·	·	·
O=C(CC(=O)c1ccccc1)Nc1ccccc1	75.6*	34.5*	-2.7	·	0.4	0.7	1.23	0.913	1.44	-1.7	-19.3	-2.9
COC(=O)c1ccc2[nH]c(C3(O)CCCCC3)c(C)c2c1	72.3*	?	·	83.5*	0.1	1.1	1.13	1.13	0.966	1.1	-55.7*	6.2
COc1cc(Cl)ccc1OCc1cc(C(=O)NC(C)Cc2cccnc2)no1 (configuration not stated)	35.6	-3.6	1.2	44.2	0.3	-1.6	·	·	·	·	·	·
Cc1ccccc1C(=O)c1cccn1CC(=O)NCc1ccc(F)cc1	2.3	0.2	3.3	6.3	0.2	0.8	·	·	·	·	·	·
CN(C)c1ccc(-c2ccc3oc(-c4ccsc4)cc(=O)c3c2)cn1	68.8*	38.1*	·	124.4*	0.0	-1.8	1.13	0.857	1.15	-21.5	10.4	-23.9
SMILES	esBAF inh	Wnt act	NSD2 HMT inh	MITF TRPM1 HTS	XiGFP reactiv	CASP6 VEID inh	Ring1 derepress	Fgf4 repress	Bmi1 derepress	A549 cytotox	HepG2 cytotox SP	HEK293 tox SP
Cc1ccnc(NC(=O)CCCc2ccccc2)c1	65.4*	·	-2.4	44.8	-0.1	2.0	1.08	0.983	1.53	1.2	-0.8	0.8
CCCNC(=O)N1CC2(CCN(Cc3cccc(OC)c3)CC2)c2c(n(C)c3cc(OC)ccc23)[C@@H]1CO	·	·	·	·	0.1	-1.5	·	·	·	·	·	·
CC(C)CC#Cc1ccc2c(c1)O[C@@H](CN(C)C(=O)Cc1ccccc1)[C@H](C)CN([C@@H](C)CO)S2(=O)=O	-1.6	·	·	·	-0.1	-0.4	·	·	·	·	·	·
CN(C)CCNC(=O)c1ccc(CS(=O)(=O)c2c(Cl)cccc2Cl)o1	-3.5	-4.9	·	·	0.2	-47.9	·	·	·	·	·	·
COc1cc(OC)c2c(-c3cccc(/C=C/c4ccc(F)cc4)c3)cc(=O)oc2c1	85.9*	-0.7	·	95.6*	0.3	0.5	1.14	0.917	2.68	3.2	29.3	11.7
Cc1nc(-c2ccccc2)nc2[nH]ccc(=O)c12	63.9*	26.9	-4.3	·	·	·	2.2*	?	1.92	-6.5	-37.2	-9.9

Screens as filed in PubChem.
